Holding throughout (format): functional
The subject of one experiment is Enterococcus faecalis. As to the kind of experiment: Antibacterial activity against Enterococcus faecalis 2347 after 18 to 24 hrs by agar dilution method. In short, it runs like this:
(§1)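 MICs were determined by agar dilution on test agar. An overnight tryptosoy broth culture was diluted in the same broth to about 10⁶ cells/mL and spotted with an inoculating device onto agar containing serial twofold dilutions of compound. Plates were incubated at 37 °C for 18–20 h, and the MIC was the lowest concentration with no visible growth.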

A further experiment deals with Citrobacter freundii. Nature of the experiment: Antibacterial activity against Citrobacter freundii 323 after 18 to 24 hrs by agar dilution method. In short, it runs like this: as §1
The subject of a further experiment is Staphylococcus. As to the kind of experiment: Antibacterial activity against coagulase negative Staphylococcus after 18 to 24 hrs by agar dilution method. In short, it runs like this: (§2)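 Agar dilution on test agar holding serial twofold dilutions of compound. Overnight tryptosoy broth cultures were diluted in the same broth to about 10⁶ cells/mL and spotted with an inoculating device. Plates were incubated at 37 °C for 18–20 h.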

A further experiment concerns Pseudomonas aeruginosa. As to the kind of experiment: Antibacterial activity against Pseudomonas aeruginosa 5455 after 18 to 24 hrs by agar dilution method. In short, it runs like this:
as §1

A further experiment relates to Acinetobacter baumannii. Nature of the experiment: Antibacterial activity against Acinetobacter baumannii 2289 after 18 to 24 hrs by agar dilution method. In a few lines: as §1
A further experiment deals with Klebsiella pneumoniae. As to the kind of experiment: Antibacterial activity against Klebsiella pneumoniae 523 after 18 to 24 hrs by agar dilution method. In short, it runs like this: as §1
A further experiment deals with Enterobacter cloacae. As to the kind of experiment: Antibacterial activity against Enterobacter cloacae 34 after 18 to 24 hrs by agar dilution method. In short, it runs like this:
as §1

In the next experiment the test system is Escherichia coli. Nature of the experiment: Antibacterial activity against Escherichia coli 04 after 18 to 24 hrs by agar dilution method. In short, it runs like this: as §1
The test system of a further experiment is Streptococcus agalactiae. Nature of the experiment: Antibacterial activity against Streptococcus agalactiae 32 after 18 to 24 hrs by agar dilution method. In a few lines: as §1
For another experiment, the system named is Streptococcus pneumoniae. As to the kind of experiment: Antibacterial activity against Streptococcus pneumoniae 0025 after 18 to 24 hrs by agar dilution method. In a few lines:
as §1

The test system of the next experiment is Haemophilus influenzae. As to the kind of experiment: Antibacterial activity against Haemophilus influenzae 1210 after 18 to 24 hrs by agar dilution method. In short, it runs like this:
as §1

In another experiment the test system is Staphylococcus aureus. As to the kind of experiment: Antibacterial activity against Staphylococcus aureus 1218 after 18 to 24 hrs by agar dilution method. In a few lines:
as §1

The next experiment relates to Serratia marcescens. As to the kind of experiment: Antibacterial activity against Serratia marcescens 3349 after 18 to 24 hrs by agar dilution method. In a few lines: as §1
The test system of a further experiment is Streptococcus pyogenes. Nature of the experiment: Antibacterial activity against Streptococcus pyogenes 9889 after 18 to 24 hrs by agar dilution method. In short, it runs like this: as §2

≈ marks a conversion by molar mass, not a printed value.

`C[C@@H](O)C1C(=O)N2C(C(=O)O)=C(S[C@@H]3CN[C@H](CN4CC(C)(C)NS4(=O)=O)C3)[C@H](C)C12` (some centres not stated): the MIC was 6.25 µg/mL (≈ 13.2 µM) against Enterococcus faecalis; 0.049 µg/mL (≈ 0.103 µM) against Citrobacter freundii; 0.098 µg/mL (≈ 0.206 µM) in the experiment with Staphylococcus; 3.12 µg/mL (≈ 6.58 µM) in the experiment on Pseudomonas aeruginosa; 12.5 µg/mL (≈ 26.3 µM) with Acinetobacter baumannii; 0.049 µg/mL (≈ 0.103 µM) in the experiment on Klebsiella pneumoniae. For the same compound, the MIC was determined as 0.098 µg/mL (≈ 0.206 µM) against Enterobacter cloacae; 0.049 µg/mL (≈ 0.103 µM) against Escherichia coli; 0.02 µg/mL (≈ 0.0421 µM) against Streptococcus agalactiae; 0.02 µg/mL (≈ 0.0421 µM) against Streptococcus pneumoniae; 6.25 µg/mL (≈ 13.2 µM) with Haemophilus influenzae; 3.12 µg/mL (≈ 6.57 µM) in the experiment on Staphylococcus aureus. In addition, the MIC against Serratia marcescens was 0.049 µg/mL (≈ 0.103 µM); against Streptococcus pyogenes it was 0.01 µg/mL (≈ 0.0211 µM).

As for `C[C@@H](O)C1C(=O)N2C(C(=O)O)=C(S[C@@H]3CN[C@H](CN4CCNS4(=O)=O)C3)[C@H](C)C12` (some centres not stated), the MIC against Enterococcus faecalis was determined as 6.25 µg/mL (≈ 14 µM); against Citrobacter freundii, 0.049 µg/mL (≈ 0.11 µM); with Staphylococcus, 0.098 µg/mL (≈ 0.219 µM); in the experiment with Pseudomonas aeruginosa, 0.781 µg/mL (≈ 1.75 µM); with Acinetobacter baumannii, 12.5 µg/mL (≈ 28 µM); with Klebsiella pneumoniae it was 0.049 µg/mL (≈ 0.11 µM). For the same compound, the MIC in the experiment with Enterobacter cloacae was determined as 0.049 µg/mL (≈ 0.11 µM); against Escherichia coli it was 0.049 µg/mL (≈ 0.11 µM); in the experiment with Streptococcus agalactiae it was 0.02 µg/mL (≈ 0.0448 µM); with Streptococcus pneumoniae, 0.02 µg/mL (≈ 0.0448 µM); in the experiment with Haemophilus influenzae it was 6.25 µg/mL (≈ 14 µM); against Staphylococcus aureus, 3.12 µg/mL (≈ 6.99 µM). Also, the MIC against Serratia marcescens turned out to be 0.049 µg/mL (≈ 0.11 µM); in the experiment with Streptococcus pyogenes it was 0.01 µg/mL (≈ 0.0224 µM).

Regarding `C[C@@H](O)C1C(=O)N2C(C(=O)O)=C(S[C@@H]3CN[C@H](CN4CCCNS4(=O)=O)C3)[C@H](C)C12` (some centres not stated), the MIC in the experiment on Enterococcus faecalis stood at 6.25 µg/mL (≈ 13.6 µM); in the experiment with Citrobacter freundii, 0.049 µg/mL (≈ 0.106 µM); with Staphylococcus, 0.098 µg/mL (≈ 0.213 µM); against Pseudomonas aeruginosa, 1.56 µg/mL (≈ 3.39 µM); in the experiment with Acinetobacter baumannii it was 6.25 µg/mL (≈ 13.6 µM); in the experiment with Klebsiella pneumoniae, 0.049 µg/mL (≈ 0.106 µM). Besides, the MIC against Enterobacter cloacae was 0.049 µg/mL (≈ 0.106 µM); in the experiment with Escherichia coli it was 0.049 µg/mL (≈ 0.106 µM); in the experiment with Streptococcus agalactiae it was 0.01 µg/mL (≈ 0.0217 µM); against Streptococcus pneumoniae, 0.02 µg/mL (≈ 0.0434 µM); in the experiment with Haemophilus influenzae, 6.25 µg/mL (≈ 13.6 µM); in the experiment with Staphylococcus aureus, 6.25 µg/mL (≈ 13.6 µM). Further, the MIC in the experiment with Serratia marcescens came to 0.198 µg/mL (≈ 0.43 µM); against Streptococcus pyogenes, 0.01 µg/mL (≈ 0.0217 µM).

Take `CCN1CCN(C[C@@H]2C[C@H](SC3=C(C(=O)O)N4C(=O)C([C@@H](C)O)C4[C@H]3C)CN2)S1(=O)=O` (some centres not stated): the MIC was 6.25 µg/mL (≈ 13.2 µM) in the experiment with Enterococcus faecalis; 0.098 µg/mL (≈ 0.206 µM) in the experiment on Citrobacter freundii; 0.198 µg/mL (≈ 0.417 µM) against Staphylococcus; 12.5 µg/mL (≈ 26.3 µM) against Pseudomonas aeruginosa; 25 µg/mL (≈ 52.7 µM) in the experiment on Acinetobacter baumannii; 0.198 µg/mL (≈ 0.417 µM) in the experiment with Klebsiella pneumoniae. Further, the MIC in the experiment on Enterobacter cloacae was determined as 0.098 µg/mL (≈ 0.206 µM); in the experiment with Escherichia coli it was 0.098 µg/mL (≈ 0.206 µM); in the experiment with Streptococcus agalactiae, 0.04 µg/mL (≈ 0.0843 µM); against Streptococcus pneumoniae, 0.04 µg/mL (≈ 0.0843 µM); in the experiment on Haemophilus influenzae, 12.5 µg/mL (≈ 26.3 µM); in the experiment on Staphylococcus aureus, 25 µg/mL (≈ 52.7 µM). For the same compound, the values for the MIC in the experiment on Serratia marcescens and in the experiment on Streptococcus pyogenes were 0.098 µg/mL (≈ 0.206 µM) and 0.02 µg/mL (≈ 0.0421 µM), respectively.

With `C[C@@H](O)C1C(=O)N2C(C(=O)O)=C(S[C@@H]3CN[C@H](CN4CCOS4(=O)=O)C3)[C@H](C)C12` (some centres not stated), the MIC came out at 6.25 µg/mL (≈ 14 µM) against Enterococcus faecalis; 0.195 µg/mL (≈ 0.436 µM) in the experiment with Citrobacter freundii; 0.098 µg/mL (≈ 0.219 µM) against Staphylococcus; 12.5 µg/mL (≈ 27.9 µM) in the experiment on Pseudomonas aeruginosa; 12.5 µg/mL (≈ 27.9 µM) in the experiment on Acinetobacter baumannii; 0.098 µg/mL (≈ 0.219 µM) with Klebsiella pneumoniae. Also, the MIC in the experiment with Enterobacter cloacae turned out to be 0.098 µg/mL (≈ 0.219 µM); against Escherichia coli, 0.049 µg/mL (≈ 0.109 µM); in the experiment with Streptococcus agalactiae, 0.02 µg/mL (≈ 0.0447 µM); against Streptococcus pneumoniae it was 0.013 µg/mL (≈ 0.029 µM); against Haemophilus influenzae, 6.25 µg/mL (≈ 14 µM); with Staphylococcus aureus it was 3.12 µg/mL (≈ 6.97 µM). Also, the MIC against Serratia marcescens came out at 0.198 µg/mL (≈ 0.442 µM); in the experiment on Streptococcus pyogenes, 0.02 µg/mL (≈ 0.0447 µM).

For `CC1CN(C[C@@H]2C[C@H](SC3=C(C(=O)O)N4C(=O)C([C@@H](C)O)C4[C@H]3C)CN2)S(=O)(=O)N1` (some centres not stated), the MIC in the experiment on Enterococcus faecalis was determined as 25 µg/mL (≈ 54.3 µM); against Citrobacter freundii, 0.198 µg/mL (≈ 0.43 µM); with Staphylococcus, 0.391 µg/mL (≈ 0.849 µM); against Pseudomonas aeruginosa it was 25 µg/mL (≈ 54.3 µM); in the experiment on Acinetobacter baumannii it was 25 µg/mL (≈ 54.3 µM); in the experiment on Klebsiella pneumoniae, 0.198 µg/mL (≈ 0.43 µM). In addition, the MIC against Enterobacter cloacae came out at 0.195 µg/mL (≈ 0.423 µM); against Escherichia coli, 0.198 µg/mL (≈ 0.43 µM); against Streptococcus agalactiae, 0.04 µg/mL (≈ 0.0868 µM); in the experiment on Streptococcus pneumoniae, 0.04 µg/mL (≈ 0.0868 µM); against Haemophilus influenzae, 12.5 µg/mL (≈ 27.1 µM); with Staphylococcus aureus, 25 µg/mL (≈ 54.3 µM). Further, the MIC in the experiment with Serratia marcescens came out at 0.195 µg/mL (≈ 0.423 µM); in the experiment with Streptococcus pyogenes, 0.04 µg/mL (≈ 0.0868 µM).

Take `C[C@@H](O)C1C(=O)N2C(C(=O)O)=C(S[C@@H]3CN[C@H](CN4CCN(C)S4(=O)=O)C3)[C@H](C)C12` (some centres not stated): the MIC in the experiment on Enterococcus faecalis stood at 6.25 µg/mL (≈ 13.6 µM); against Citrobacter freundii, 0.049 µg/mL (≈ 0.106 µM); against Staphylococcus it was 0.098 µg/mL (≈ 0.213 µM); against Pseudomonas aeruginosa, 3.12 µg/mL (≈ 6.78 µM); with Acinetobacter baumannii, 12.5 µg/mL (≈ 27.1 µM); in the experiment on Klebsiella pneumoniae, 0.098 µg/mL (≈ 0.213 µM). Also, the MIC against Enterobacter cloacae was found to be 0.049 µg/mL (≈ 0.106 µM); in the experiment on Escherichia coli, 0.049 µg/mL (≈ 0.106 µM); against Streptococcus agalactiae, 0.02 µg/mL (≈ 0.0434 µM); in the experiment with Streptococcus pneumoniae, 0.02 µg/mL (≈ 0.0434 µM); in the experiment on Haemophilus influenzae it was 6.25 µg/mL (≈ 13.6 µM); with Staphylococcus aureus it was 12.5 µg/mL (≈ 27.1 µM). Also, the MIC against Serratia marcescens came to 0.098 µg/mL (≈ 0.213 µM); in the experiment on Streptococcus pyogenes, 0.02 µg/mL (≈ 0.0434 µM).

For `C[C@@H](O)C1C(=O)N2C(C(=O)O)=C(S[C@@H]3CN[C@H](CN4CCN(Cc5ccccc5)S4(=O)=O)C3)[C@H](C)C12` (some centres not stated), the MIC stood at 3.12 µg/mL (≈ 5.81 µM) against Enterococcus faecalis; 0.781 µg/mL (≈ 1.46 µM) against Citrobacter freundii; 0.098 µg/mL (≈ 0.183 µM) against Staphylococcus; 100 µg/mL (≈ 186 µM) with Pseudomonas aeruginosa; 50 µg/mL (≈ 93.2 µM) against Acinetobacter baumannii; 0.781 µg/mL (≈ 1.46 µM) against Klebsiella pneumoniae. Further, the MIC was found to be 0.781 µg/mL (≈ 1.46 µM) against Enterobacter cloacae; 0.195 µg/mL (≈ 0.363 µM) in the experiment with Escherichia coli; 0.02 µg/mL (≈ 0.0373 µM) against Streptococcus agalactiae; 0.025 µg/mL (≈ 0.0466 µM) in the experiment on Streptococcus pneumoniae; 12.5 µg/mL (≈ 23.3 µM) against Haemophilus influenzae; 3.12 µg/mL (≈ 5.81 µM) against Staphylococcus aureus. Further, the MIC against Serratia marcescens was 6.25 µg/mL (≈ 11.6 µM); in the experiment on Streptococcus pyogenes it was 0.02 µg/mL (≈ 0.0373 µM).
